Data reported in ChEMBL document CHEMBL1127358 (J Med Chem, 1994).
pKi: −log10 of the molar value.

Experiments:
[1] = target: Muscarinic acetylcholine receptor M2 (Cavia porcellus); experiment: Antagonistic activity against M2 muscarinic receptor in guinea pig left atrium derived by plotting log(DR - 1) vs log[antagonist]; details: read-out: pA2 (converted)
[2] = target: T1, Muscarinic acetylcholine receptor M3 (Cavia porcellus, UniProt Q8VH26); experiment: Antagonistic activity against M3 muscarinic receptor in guinea pig left ileum derived by plotting log(DR - 1) vs log[antagonist]; assay type: functional, tissue-based; details: read-out: pA2 (converted)
T1 sequence (Q8VH26 whole entry): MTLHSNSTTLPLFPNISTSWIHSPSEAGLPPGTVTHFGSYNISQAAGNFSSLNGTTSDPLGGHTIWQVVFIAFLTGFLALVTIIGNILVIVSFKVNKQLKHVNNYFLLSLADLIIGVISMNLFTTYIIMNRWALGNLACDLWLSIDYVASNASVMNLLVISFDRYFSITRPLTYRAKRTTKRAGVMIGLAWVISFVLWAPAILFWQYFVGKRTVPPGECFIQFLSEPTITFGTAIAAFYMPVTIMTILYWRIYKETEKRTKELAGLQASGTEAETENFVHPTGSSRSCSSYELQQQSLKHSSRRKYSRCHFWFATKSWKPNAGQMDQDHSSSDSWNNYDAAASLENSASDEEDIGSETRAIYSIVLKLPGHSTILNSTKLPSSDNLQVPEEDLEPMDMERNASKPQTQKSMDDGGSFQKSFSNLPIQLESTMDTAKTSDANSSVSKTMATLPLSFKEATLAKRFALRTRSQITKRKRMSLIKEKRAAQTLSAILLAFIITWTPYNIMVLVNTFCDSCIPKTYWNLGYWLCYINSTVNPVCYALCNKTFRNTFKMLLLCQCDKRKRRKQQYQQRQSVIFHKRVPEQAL
Outline: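 Guinea pig tissue. Ileum: terminal segments about 2 cm, 1 g tension, 37 °C, Tyrode solution, isotonic recording. Carbachol dose–response curves (0.01–0.5 μM) at 30 min intervals, second curve as control. Repeated after 60 min antagonist incubation. Dose ratios at agonist EC50, one to six antagonist concentrations, each tested 4–8 times. pA2 from Schild plot of log(DR−1); mean ± SE.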

[3] = test system: Muscarinic acetylcholine receptors M2 & M3 (Cavia porcellus); experiment: Selectivity ratio is the antilog of the difference between the pA2 values at guinea pig left atrium and ileum muscarinic receptors
[4] = target: Muscarinic acetylcholine receptor M3 (Rattus norvegicus, UniProt P08483); experiment: Tested for affinity constant against M3 muscarinic receptor in rat submaxillary gland using [3H]NMS; assay type: tissue-based
Muscarinic acetylcholine receptor M3 (Rattus norvegicus, UniProt P08483), sequence (P08483 whole entry): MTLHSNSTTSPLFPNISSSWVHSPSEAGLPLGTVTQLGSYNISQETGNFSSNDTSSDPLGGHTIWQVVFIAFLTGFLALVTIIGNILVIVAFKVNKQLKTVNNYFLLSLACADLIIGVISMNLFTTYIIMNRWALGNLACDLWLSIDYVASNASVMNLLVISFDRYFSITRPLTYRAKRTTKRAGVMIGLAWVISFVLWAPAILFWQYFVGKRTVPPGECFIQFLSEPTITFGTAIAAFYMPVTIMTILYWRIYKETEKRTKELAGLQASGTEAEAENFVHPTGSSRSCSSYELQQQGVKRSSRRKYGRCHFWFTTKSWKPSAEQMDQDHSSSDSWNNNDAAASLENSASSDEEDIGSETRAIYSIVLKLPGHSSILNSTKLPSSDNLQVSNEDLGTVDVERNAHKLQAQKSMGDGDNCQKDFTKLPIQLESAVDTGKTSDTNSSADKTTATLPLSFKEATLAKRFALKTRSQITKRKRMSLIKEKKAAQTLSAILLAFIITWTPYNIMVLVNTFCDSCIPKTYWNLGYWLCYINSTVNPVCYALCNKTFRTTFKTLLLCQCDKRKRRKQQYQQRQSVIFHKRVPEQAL

[5] = target: T2, Muscarinic acetylcholine receptor M2 (Rattus norvegicus, UniProt P10980); experiment: Tested for affinity constant against M2 muscarinic receptor rat heart using [3H]-NMS
T2 sequence (P10980 whole entry): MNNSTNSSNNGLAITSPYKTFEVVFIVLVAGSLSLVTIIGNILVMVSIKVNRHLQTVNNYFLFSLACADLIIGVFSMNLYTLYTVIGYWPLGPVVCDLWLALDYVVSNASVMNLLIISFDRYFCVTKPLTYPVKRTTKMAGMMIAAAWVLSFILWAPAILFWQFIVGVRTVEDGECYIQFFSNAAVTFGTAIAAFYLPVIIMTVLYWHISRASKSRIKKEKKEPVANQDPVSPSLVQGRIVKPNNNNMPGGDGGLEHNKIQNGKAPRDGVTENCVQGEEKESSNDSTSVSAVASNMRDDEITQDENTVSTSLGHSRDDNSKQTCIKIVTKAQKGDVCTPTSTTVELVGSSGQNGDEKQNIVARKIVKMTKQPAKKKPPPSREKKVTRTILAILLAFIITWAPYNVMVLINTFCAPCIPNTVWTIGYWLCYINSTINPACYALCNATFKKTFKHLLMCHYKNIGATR

[6] = target: T3, Muscarinic acetylcholine receptor M1 (Rattus norvegicus, UniProt P08482); experiment: Tested for affinity constant against M1 muscarinic receptor in rat cortex using [3H]pirenzepine
T3 sequence (P08482 whole entry): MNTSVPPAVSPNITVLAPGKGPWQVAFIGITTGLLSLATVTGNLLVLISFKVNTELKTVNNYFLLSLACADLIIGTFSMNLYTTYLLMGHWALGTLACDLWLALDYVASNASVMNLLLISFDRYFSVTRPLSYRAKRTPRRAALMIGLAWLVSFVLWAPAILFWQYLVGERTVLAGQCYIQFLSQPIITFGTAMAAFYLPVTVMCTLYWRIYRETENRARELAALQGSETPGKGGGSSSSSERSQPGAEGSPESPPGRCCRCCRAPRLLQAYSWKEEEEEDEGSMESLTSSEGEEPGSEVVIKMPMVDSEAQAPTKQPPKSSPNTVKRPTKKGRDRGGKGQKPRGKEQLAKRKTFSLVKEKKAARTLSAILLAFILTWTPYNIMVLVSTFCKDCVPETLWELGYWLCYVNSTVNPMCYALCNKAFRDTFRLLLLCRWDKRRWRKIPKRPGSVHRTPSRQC

[7] = Tested for affinity constant against M4 muscarinic receptor in NG 108-15 cell homogenates using [3H]NMS; assay type: cell-based
[8] = target: T1, Muscarinic acetylcholine receptor M3; experiment: Antagonistic activity against M3 muscarinic receptor in guinea pig left ileum derived by plotting log(DR - 1) vs log[antagonist]; inactive up to a concentration of 10; assay type: functional, tissue-based; details: read-out: pA2 (converted)
Outline: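 Guinea pig ileum segments at 37 °C in Tyrode solution, isotonic recording. Carbachol dose–response curves were run before and after 60 min antagonist incubation. Compounds were tested up to 10 μM antagonist, and inactivity was scored up to that concentration.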

[9] = target: Muscarinic acetylcholine receptor M3 (Rattus norvegicus) (UniProt P08483); experiment: Inhibitory activity against M3 muscarinic receptor binding in rat submaxillary gland by [3H]NMS at 10 uM concentration; assay type: tissue-based
Muscarinic acetylcholine receptor M3 (Rattus norvegicus), sequence (P08483 whole entry, looked up): as the sequence (P08483 whole entry) above
Outline: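 Rat submaxillary gland homogenate. […] Nonspecific binding defined with 10 μM atropine. Percent inhibition of specific binding scored, with IC50 not derivable when inhibition stayed below 50%.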

| SMILES | Kb [1] [nM] | Kb [2] [nM] | Ratio [3] | pKi [4] | pKi [5] | pKi [6] | Kb [8] [nM] | inhibition [9] [%] | Log Ki [7] |
| --- | --- | --- | --- | --- | --- | --- | --- | --- | --- |
| COc1ccccc1CNCCCCCCNCCCCCCCCNCCCCCCN | 91.2 | 1550 | 17 |  |  |  |  |  |  |
| COc1ccccc1CNCCCCCCN(C)CCCCCCCCN(C)CCCCCCNCc1ccccc1OC |  |  | 48 |  |  |  |  |  |  |
| CCN(CC)CCCCC1CCN(CC(=O)N2c3ccccc3C(=O)Nc3cccnc32)CC1 |  | 100 |  | 6.60 |  | 6.98 |  |  | -7.82 |
| CCN(CC)CCCCCCNCc1ccccc1OC | 2510 |  | > 4 |  |  |  | > 10000 |  |  |
| CN(CCCCCCN)CCCCCCCCN(C)CCCCCCN | 282 | 7590 | 27 |  |  |  |  |  |  |
| CN(CCCCCCCCN(C)CCCCCCN(CC(=O)N1c2ccccc2C(=O)Nc2cccnc21)CC(=O)N1c2ccccc2C(=O)Nc2cccnc21)CCCCCCNCC(=O)N1c2ccccc2C(=O)Nc2cccnc21 [TRIPITRAMINE] |  |  |  |  |  |  |  |  | -7.93 |
| CCN(CC)CCCCCCNCC(=O)N1c2ccccc2C(=O)Nc2cccnc21 | 251 | 832 | 3 |  |  |  |  |  |  |
| COc1ccccc1CNCCCCCCNCCCCCCCCNCCCCCCNCc1ccccc1OC [METHOCTRAMINE] |  |  |  |  |  |  |  |  | -7.58 |

Second part, led by results:

| Kb [1] [nM] | Kb [2] [nM] | Ratio [3] | pKi [4] | pKi [5] | pKi [6] | Kb [8] [nM] | inhibition [9] [%] | SMILES | Log Ki [7] |
| --- | --- | --- | --- | --- | --- | --- | --- | --- | --- |
| 47.9 | 2040 | 26 | 6.60 | 8.43 | 8.90 |  |  | COc1ccccc1CN(CCCCCCN(C)CCCCCCCCN(C)CCCCCCN(CC(=O)N1c2ccccc2C(=O)Nc2cccnc21)Cc1ccccc1OC)CC(=O)N1c2ccccc2C(=O)Nc2cccnc21.O=C(O)C(=O)O.O=C(O)C(=O)O.O=C(O)C(=O)O.O=C(O)C(=O)O | -7.8 |
| 1050 |  | > 10 |  |  |  | > 10000 |  | CCN(CC)CCCCCCN(CC(=O)N1c2ccccc2C(=O)Nc2cccnc21)CC(=O)N1c2ccccc2C(=O)Nc2cccnc21 |  |
|  | 661 |  | 6.33 |  | 8.57 |  |  | CN(CCCCCCN)CCCCCCCCN(C)CCCCCCNCC(=O)N1c2ccccc2C(=O)Nc2cccnc21 | -7.74 |
| 15.5 | 759 | 49 | 6.81 | 7.66 | 8.32 |  |  | CN(CCCCCCCCN(C)CCCCCCN(CC(=O)N1c2ccccc2C(=O)Nc2cccnc21)CC(=O)N1c2ccccc2C(=O)Nc2cccnc21)CCCCCCN(CC(=O)N1c2ccccc2C(=O)Nc2cccnc21)CC(=O)N1c2ccccc2C(=O)Nc2cccnc21.O=C(O)C(=O)O.O=C(O)C(=O)O.O=C(O)C(=O)O.O=C(O)C(=O)O | -7.05 |
| 1.58 | 417 | 260 |  | 8.80 | 8.73 |  | < 50 | COc1ccccc1CN(CCCCCCN(C)CCCCCCCCN(C)CCCCCCNCC(=O)N1c2ccccc2C(=O)Nc2cccnc21)CC(=O)N1c2ccccc2C(=O)Nc2cccnc21.O=C(O)C(=O)O.O=C(O)C(=O)O.O=C(O)C(=O)O.O=C(O)C(=O)O | -8.22 |
| 178 | 1260 | 7 |  |  |  |  |  | CCN(CC)CCCCCCN(CC(=O)N1c2ccccc2C(=O)Nc2cccnc21)Cc1ccccc1OC |  |
| 5.89 | 1550 | 260 | 5.17 | 7.89 | 8.60 |  |  | CN(CCCCCCN)CCCCCCCCN(C)CCCCCCN(CC(=O)N1c2ccccc2C(=O)Nc2cccnc21)CC(=O)N1c2ccccc2C(=O)Nc2cccnc21.O=C(O)C(=O)O.O=C(O)C(=O)O.O=C(O)C(=O)O.O=C(O)C(=O)O | -6.72 |
| 3.09 | 575 | 190 | 6.10 | 8.77 | 7.55 |  |  | COc1ccccc1CNCCCCCCN(C)CCCCCCCCN(C)CCCCCCNCC(=O)N1c2ccccc2C(=O)Nc2cccnc21 | -7.24 |
|  |  |  | 6.76 | 8.62 | 8.77 |  |  | CN(CCCCCCCCN(C)CCCCCCNCC(=O)N1c2ccccc2C(=O)Nc2cccnc21)CCCCCCNCC(=O)N1c2ccccc2C(=O)Nc2cccnc21 | -8.52 |
| 4.57 | 447 | 98 | 5.60 | 7.73 | 7.80 |  |  | COc1ccccc1CNCCCCCCN(C)CCCCCCCCN(C)CCCCCCN(CC(=O)N1c2ccccc2C(=O)Nc2cccnc21)CC(=O)N1c2ccccc2C(=O)Nc2cccnc21.O=C(O)C(=O)O.O=C(O)C(=O)O.O=C(O)C(=O)O.O=C(O)C(=O)O | -7.9 |
| 1580 |  | > 6 |  |  |  | > 10000 |  | CCCCN(CC(=O)N1c2ccccc2C(=O)Nc2cccnc21)CC(=O)N1c2ccccc2C(=O)Nc2cccnc21 |  |
